The subject of this test is PC9 cells. The experiment in a line: Cell cycle by PI staining flow cytometry. The conditions noted are these: PC9, 24 h. Format: cell-based, human. The method in brief: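 Cells in RPMI 1640 with 10% FBS (37°C, 5% CO2) were seeded in 6-well plates at 20–25% confluence and exposed to graded test compound or a reference EGFR inhibitor for 24 h. They were then fixed in 70% ethanol for 24 h at 4°C, washed twice in PBS, treated with RNase A at 37°C for 30 min and stained with PI (50 μg/mL) for 10 min. DNA content was read by flow cytometry.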
For orientation: In flow cytometry, cells or beads pass a laser one at a time.

For `COc1cc2ncnc(Nc3ccc(F)c(Cl)c3)c2cc1OCCCN1CCOCC1` [gefitinib], the cell cycle arrest entry is “arrested only PC9 (EGFR L858R+) cells at G0/G1 phase”.

The values above are taken from PMC9828441 (Acta Biochimica et Biophysica Sinica, 2022).
